PMC2908238 (Journal of neurochemistry, 2010)

What was measured:
[1] = Electron microscopy, morphology of assemblies; format: physicochemical; conditions: EM, 10 µM peptide, pH 7.4, 25°C, agitation 200 rpm; for Morphology after 72 h of incubation: 72 h (Aβ40 analogues)
In short: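 Peptide from HFIP films, dissolved in 60 mM NaOH, diluted with water, sonicated 1 min, adjusted to 10 µM in 20 mM sodium phosphate pH 7.4; incubated 25°C with 200 rpm orbital shaking. Aliquots adsorbed 20 min on glow-discharged carbon-coated Formvar grids, wicked, fixed 2.5% glutaraldehyde 4 min, stained 1% uranyl acetate 3 min, air-dried; transmission EM.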

[2] = Dynamic light scattering; format: physicochemical; conditions: 10 µM peptide, pH 7.4, filtered 20 nm, quiescent incubation
In short: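 HFIP-treated peptide films dissolved in 60 mM NaOH, diluted with water, sonicated 1 min, then brought to 10 µM in 20 mM sodium phosphate, pH 7.4. Passed through 20-nm filter before first reading; kept at room temperature, no agitation, up to 14 days. 633-nm He-Ne laser, 90° scattering, multitau correlator; size distribution from regularization deconvolution. Representative of two independent experiments.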

[3] = 5 µM, 37°C, without agitation, ref Ciccotosto et al. 2004; cited from earlier work

Substance	Morphology after 72 h of incubation [1]	Morphology after 24 h of incubation ([1]; 24 h (Aβ42 analogues))	DLS intensity spikes (fibril formation) after 7 days ([2]; 7 days)	Hydrodynamic radius (RH) of particles after 7 days ([2]; DLS, 7 days)	Hydrodynamic radius (RH) of particles after 14 days ([2]; DLS, 14 days)	Morphology initially and after 72 h of incubation [3]
[Val^35]Aβ40: Aβ40 analogue with Met^35 substituted by Val	mixture of oligomers and fibrils					
Aβ40: wild-type amyloid β-protein, 40-residue alloform, synthesized by Fmoc chemistry	did not change					
Aβ42: wild-type amyloid β-protein, 42-residue alloform, synthesized by Fmoc chemistry		abundant fibrils	no intensity spikes	the same distribution	100–200 nm	non-fibrillar morphology
